Experimental data gathered from unrelated publications.
Cell line: Vero
Read-out: cell growth or viability

Oc1ccc(C2CC(c3ccc(Nc4nnc(-c5ccc(Cl)cc5)c5ccccc45)cc3)=NN2)cc1 (stereo not shown) — IC50: 4.35 µM
OC(Cn1cncn1)(Cn1cncn1)c1ccc(F)cc1F — IC50 (MTT; 24 h): 173 µM
COc1ccc(NC(=O)C2=C(C)NC(C)=C(C(=O)Nc3ccc(OC)cc3OC)C2c2ccc(Cl)cc2)c(OC)c1 — IC50 (MTT): 76.4 µM
O=c1nc(-c2ccc(Nc3nnc(-c4ccc(Cl)cc4)c4ccccc34)cc2)cc(-c2ccc(Cl)cc2)[nH]1 — IC50: 3 µM
C=CCn1c(=O)n(CC(=O)Nc2ccc(-n3nc(C)cc3C)cc2)c(=O)c2cc(I)ccc21 — IC50: 43.4 µM
Cc1ccc2c(-c3cc4c(CNCc5cccnc5)cnc(C)c4o3)cc(=O)oc2c1C — IC50 (MTT; 72 h): 98.5 µM
COc1cc(NC(=O)C2=C(C)NC(C)=C(C(=O)Nc3cc(OC)c(Cl)cc3OC)C2c2cccc(Cl)c2)c(OC)cc1Cl — IC50 (MTT): 28.4 µM
Oc1ccccc1C1CC(c2ccc(Nc3nnc(-c4ccc(Cl)cc4)c4ccccc34)cc2)=NN1 (stereo not shown) — IC50: 4.11 µM
C=CC(=O)Nc1cc(Nc2nccc(-c3cn(C)c4ccccc34)n2)c(OC)cc1N(C)CCN(C)C — IC50 (MTT; 72 h): 181 µM
CCOC(=O)c1ccc(NC(=O)Cn2c(=O)c3cc(I)ccc3n(Cc3ccccc3)c2=O)cc1 — IC50: 49.1 µM
S=c1nc(-c2ccc(Nc3nnc(-c4ccc(Cl)cc4)c4ccccc34)cc2)cc(-c2ccc(Cl)cc2)[nH]1 — IC50: 3.15 µM
COc1ccc(NC(=O)C2=C(C)NC(C)=C(C(=O)Nc3cc(OC)c(Cl)cc3OC)C2c2ccc(O)cc2)c(OC)c1 (stereo not shown) — IC50 (MTT): 60.2 µM
O=c1nc(-c2ccc(Nc3nnc(-c4ccc(Cl)cc4)c4ccccc34)cc2)cc(-c2ccccc2)[nH]1 — IC50: 4 µM
Cc1ncc(CN2CCN(Cc3ccccn3)CC2)c2cc(C(=O)c3ccc4c(c3)OCCO4)oc12 — IC50 (MTT; 72 h): 50.1 µM
COc1ccc(NC(=O)C2=C(C)NC(C)=C(C(=O)Nc3cc(OC)c(Cl)cc3OC)C2c2ccccc2)c(OC)c1 (stereo not shown) — IC50 (MTT): 59.6 µM
COC(=O)c1ccc(NC(=O)Cn2c(=O)c3cc(I)ccc3n(Cc3ccccc3)c2=O)cc1 — IC50: 50.2 µM
Cc1ccc2c(-c3cc4c(CN5CCN(Cc6ccccn6)CC5)cnc(C)c4o3)cc(=O)oc2c1 — IC50 (MTT; 72 h): 60.4 µM
Cc1nnc(-c2ccc(NC(=O)Cn3c(=O)c4cc(I)ccc4n(Cc4ccccc4)c3=O)cc2)o1 — IC50: 46.1 µM
COc1cc(NC(=O)C2=C(C)NC(C)=C(C(=O)Nc3cc(OC)c(Cl)cc3OC)C2c2ccc(Cl)cc2)c(OC)cc1Cl — IC50 (MTT): 27.4 µM
